Bioassay records (PubChem BioAssay)
Hits are enriched below; roughly 4.6% of the tested compounds scored in any of these assays.
ALR H2O2 inh – inhibitors of human sulfhydryl oxidase ALR | 290,000 tested, 3.8% active | purified ALR, DTT oxidation, H2O2 HRP-luminol luminescence | AID 485317 | inhibition, % (test concentration not listed) | P55789;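 active = mean replicate inhibition above about 79%, with every replicate also reaching it, limit read from the data; inconclusive = only one of the two criteria met; inactive = mean below limit and not every replicate reaching it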
Target sequence (P55789 whole entry, looked up): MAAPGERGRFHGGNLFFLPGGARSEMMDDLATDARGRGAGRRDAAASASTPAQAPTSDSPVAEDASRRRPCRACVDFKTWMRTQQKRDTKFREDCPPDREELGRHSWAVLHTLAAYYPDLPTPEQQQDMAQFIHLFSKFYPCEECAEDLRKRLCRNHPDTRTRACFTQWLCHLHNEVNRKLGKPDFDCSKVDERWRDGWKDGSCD
NALP1 yeast inh – NALP1 inhibition; S. cerevisiae NALP1/ASC/caspase-1 growth, X-gal OD620, 72 h; inhibition, % at 10 µM; 280,000 tested, 0.61% active; AID 2071; in the data active = inhibition mostly above about 24%, no sharp cut-off; inactive = mostly below about 32%
Arr AP2 block – human beta-arrestin and AP2 interaction inhibition; FITC-arrestin peptide / GST-AP2 beads, flow cytometry; AP2 beta2 appendage carries R879A mutation; inhibition, % at 10 µM; 340,000 tested, 0.31% active;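 active = inhibition above a set limit, near 3 SD of compounds lacking own fluorescence, cut at about 54% in these data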;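 note: plate controls were DMSO wells for no effect and 5 µM unlabelled arrestin peptide for full effect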
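system = GST-tagged AP2 beta2-adaptin appendage (R879A) on 4 µm glutathione beads | reagent = FITC-labelled arrestin peptide probe, 50 nM final | schedule = compound with beads 12 min RT, then probe 1 h RT | signal = HyperCyt-sampled flow cytometry, FL1 channel, ex 488/em 535 nm | read-out = percent response from loss of bead-bound FITC fluorescence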
Pemphigus Ab inh – human desmoglein-3 autoantibody binding inhibition; P32926; binding (percent of control), % at 10 µM; DSG3-coupled beads, scFv-anti-DSG3-GFP binding, flow cytometry; hits give low values; 310,000 tested, 0.48% active;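 active = binding more than 3 SD below its plate's average and above zero; inconclusive = below that plate limit but binding exactly zero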;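 note: hits lower antibody fragment binding to DSG3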
PolyA inh – yeast polyadenylation inhibition | S. cerevisiae SKY197-pL101 polyadenylation reporter, beta-gal luminescence; efflux-impaired pdr1/pdr3 knockout yeast; score 100 = 6 SD above DMSO | activity score, % at 12 µM | 300,000 tested, 0.02% active | AID 1875;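 active = lowest replicate activity score at least 50, where 100 means six control SD above control mean; inconclusive = lowest score under 50 but half or more replicates reach 50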;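 note: yeast exposed to compound for 9 h at 30 °C; higher score means more reporter readthrough which indicates perturbed polyadenylation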
NLRP3 yeast inh – NALP3 inhibition in yeast | Yeast reconstituted NLRP3/ASC/caspase-1, beta-gal luminescence, 24 h | inhibition, % at 10 µM | 330,000 tested, 0.39% active | AID 2825;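 active = inhibition of 50% or more; inactive = inhibition below 50%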;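 note: plate controls were induced DMSO wells for no effect and uninduced yeast grown without galactose for full effect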
Active calls of the source: *; ? = inconclusive; . = no result given.

SMILES	ALR H2O2 inh	NALP1 yeast inh	Arr AP2 block	Pemphigus Ab inh	PolyA inh	NLRP3 yeast inh
Cc1nc(-c2ccc3c(c2)OCO3)cs1	-4.9	15.3	14.1	.	6.9	15.7
O=C1C(Nc2ccccc2)=C2CCCC=C2N1c1ccccc1	102.1*	18.3	10.1	110.6	-2.3	21.0
COc1ccccc1C(=O)C1CCCN(C(=O)c2ccccc2C(C)=O)C1 (stereo unspecified)	.	27.4*	12.8	.	-14.5	6.9
O=C(CSc1nnc(-c2ccc(Cl)cc2)n1Cc1ccco1)c1cccs1	15.8	30.9	6.0	89.0	-1.0	4.4
COc1ccc(Nc2cc(C(=O)NC3CCCC3)c3ccccc3n2)c(OC)c1	13.2	8.6	-1.5	102.9	-10.5	7.9
Nc1ccc2nc(C3CCCCC3)[nH]c2c1	99.3*	10.8	1.0	87.3	-13.6	19.2
CC(=O)c1ccc(NC(=O)C(C)Sc2nnc(C3CCCCC3)o2)cc1 (stereo unspecified)	1.8	3.0	.	.	6.0	4.6
COc1ccc(N2CCN(CCC3Oc4cc([N+](=O)[O-])ccc4NC3=O)CC2)cc1 (stereo unspecified)	86.0*	4.5	52.5	115.0	1.9	23.9
CS(=O)(=O)Nc1ccccc1C(=O)Nc1ccccc1Cl	-7.3	-39.1	5.7	66.2*	-4.2	12.2
O=c1[nH]c2cccnc2n1Cc1ccccc1	-17.1	41.2*	3.5	97.6	15.0	7.4
COc1ccccc1NC(=O)CCCn1c(=S)[nH]c2ccccc2c1=O	2.3	2.1	-5.8	123.2	11.7	28.0
CC(/C=N/n1c(-c2ccccc2)n[nH]c1=S)=C\c1ccco1	?	30.4	6.4	124.5	-25.9	21.3
O=c1[nH]cnc2c1c(-c1ccccc1)cn2-c1cccc(Cl)c1	1.8	19.6	-6.9	78.4	-13.9	-29.9
COc1ccccc1N(C)C(=O)c1cc(S(=O)(=O)N2CCCC2)cn1C	-9.1	0.4	3.1	95.6	15.9	14.4
O=C(CSc1nc(CCC2CCCC2)nc2ccccc12)NCc1ccc2c(c1)OCO2	99.9*	19.7	2.6	94.9	3.7	17.2
COc1ccc(Nc2n[nH]c(N)c2C(N)=O)cc1	99.2*	-13.3	11.1	100.2	-18.0	5.3
CN1C(=O)NC(c2ccc(O)cc2)C2=C1CN(c1ccccc1)C2=O (stereo unspecified)	-4.6	.	2.8	103.0	-9.4	-5.8
Cn1cc(CNC(=O)C2CCC(=O)N(Cc3ccc(Cl)cc3)C2)cn1 (stereo unspecified)	-1.7	3.9	-17.7	98.2	2.0	6.6
COc1ccc(/C=C2\SC(=O)N(CCCC(=O)Nc3cc(Cl)ccc3C(=O)O)C2=O)cc1	9.7	.	30.7	.	.	13.1
Cc1cc(C)nc(NC(=O)c2ccc(COc3ccccc3Cl)cc2)c1	97.4*	-0.3	2.9	91.8	-5.3	6.7
CCc1ccc(/C(C)=N/NC(=O)CNC(=O)/C=C/c2ccco2)cc1	.	.	-3.8	64.2*	?	-3.3
O=C(CSc1ccccc1)N1CCCC(N2CCN(c3cccc(Cl)c3)CC2)C1 (stereo unspecified)	.	7.1	10.0	.	-11.1	-4.6
COC(=O)/C(N=Nc1c(C)n(C)n(-c2ccccc2)c1=O)=C(\C)O	72.0	24.6	13.4	100.6	9.2	3.6
COc1ccc(NC2CCCN(C(=O)CCc3ccccc3F)C2)cc1 (stereo unspecified)	99.8*	2.8	1.5	.	-2.7	1.4
COc1ccc(C(=O)CC(=O)C(=O)Nc2cccc(F)c2)cc1	79.7*	0.3	-10.1	95.1	-18.9	4.7
COC(=O)CC1C(=O)NCCN1C(=O)CSc1nc2ccccc2c(=O)n1CC(C)C (stereo unspecified)	0.4	33.9*	-13.7	110.3	5.3	9.8
